Tests used:
L1210 = assay: Cytostatic activity against mouse L1210 cells after 2 days by coulter counter analysis; format: functional, cell-based; conditions: L1210, 48 h
In short: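 Murine leukemia L1210 cultures exposed to compound, 2 days at 37 °C; living cells counted by Coulter counter; IC50 is the concentration inhibiting proliferation by 50%.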

HeLa = assay: Cytostatic activity against human HeLa cells after 4 days by coulter counter analysis; format: functional, cell-based; conditions: 96 h
In short: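 HeLa cervix carcinoma cultures exposed to compound, 4 days at 37 °C; viable cells counted by Coulter counter; IC50 is the concentration giving 50% inhibition of proliferation.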

CCRF-CEM [1] = assay: Cytostatic activity against human dCK-deficient CEM cells after 3 days by coulter counter analysis; format: functional, cell-based; conditions: 72 h
In short: (§1)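 CEM T-lymphocyte cultures exposed to compound, 3 days at 37 °C; living cells counted by Coulter counter; IC50 is the concentration inhibiting proliferation by 50%.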

CCRF-CEM [2] = assay: Cytostatic activity against human CEM cells after 3 days by coulter counter analysis; format: functional, cell-based; conditions: 72 h; in short: as §1
CCRF-CEM [3] = assay: Ratio of IC50 for human dCK-deficient CEM cells to IC50 for human CEM cells; format: functional
MCF7 = assay: Cytostatic activity against human MCF7 cells after 4 days by coulter counter analysis; conditions: MCF7, 96 h
Serum [4] = assay: Metabolic stability in human serum assessed as dFdU formation at 100 uM up to 240 mins by HPLC analysis; format: ADME, cell-free; conditions: 4 h
In short: (§2)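 Compound at 100 μM in 50% human serum in PBS, 37 °C; aliquots taken at 0, 60 and 240 min; reverse-phase RP-18 HPLC (acetonitrile/H₂O) resolving dFdU and gemcitabine.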

[5] = target: Deoxycytidine kinase (Homo sapiens) (UniProt P27707); assay: Activity at recombinant dCK (unknown origin) at 100 uM by HPLC analysis
Liver [6] = assay: Prodrug conversion in mouse liver assessed as dFdU formation at 100 uM by HPLC analysis; format: ADME, tissue-based
In short: (§3)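 Compound at 100 μM in murine liver extract in PBS, 37 °C; sampled at 0, 30 and 120 min; reverse-phase RP-18 HPLC (acetonitrile/H₂O) resolving dFdU and gemcitabine.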

Liver [7] = assay: Prodrug conversion in mouse liver assessed as gemicitabine formation at 100 uM by HPLC analysis; format: ADME, tissue-based; in short: as §3
Serum [8] = assay: Prodrug conversion in human serum assessed as dFdU formation at 100 uM up to 240 mins by HPLC analysis; format: ADME, cell-free; conditions: 4 h; in short: as §2
Serum [9] = assay: Prodrug conversion in human serum assessed as gemicitabine formation at 100 uM by HPLC analysis; format: ADME, cell-free; in short: as §2
Liver [10] = assay: Prodrug conversion in mouse liver assessed as dFdU formation at 100 uM after 2 hrs by HPLC analysis; format: ADME, tissue-based; in short: as §3
Liver [11] = assay: Prodrug conversion in mouse liver at 100 uM after 2 hrs by HPLC analysis; format: ADME, tissue-based; in short: as §3

Sequence of Deoxycytidine kinase (Homo sapiens) (P27707 whole entry, looked up): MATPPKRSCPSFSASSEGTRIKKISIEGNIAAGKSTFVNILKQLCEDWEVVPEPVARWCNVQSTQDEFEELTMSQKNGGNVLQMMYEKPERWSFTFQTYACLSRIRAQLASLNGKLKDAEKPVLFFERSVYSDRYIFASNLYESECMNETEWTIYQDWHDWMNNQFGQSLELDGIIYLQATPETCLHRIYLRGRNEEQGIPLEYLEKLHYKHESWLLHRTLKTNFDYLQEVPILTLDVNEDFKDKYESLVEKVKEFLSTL

Stability (Serum [4]) | Activity [5] | Drug metabolism (Liver [6]) | Drug metabolism (Liver [7]) | Drug metabolism (Serum [8]) | Drug metabolism (Serum [9]) | Stability (Liver [10]) | Stability (Liver [11]) | Stability (Serum [8]) | Stability (Serum [9]) | Structure (SMILES) | IC50 (L1210) | IC50 (HeLa) | IC50 (CCRF-CEM [1]) | IC50 (CCRF-CEM [2]) | Ratio IC50 (CCRF-CEM [3]) | IC50 (MCF7)
 |  |  |  |  |  |  |  |  |  | O=c1nc(NCCCCCCCCCCCF)ccn1[C@@H]1O[C@H](CO)[C@@H](O)C1(F)F | 28000 nM | 17000 nM | 134000 nM | 28000 nM | 4.8 | 26000 nM
 |  |  |  |  |  |  |  |  |  | CCCCCCCCCCC(=O)Nc1ccn([C@@H]2O[C@H](CO)[C@@H](O)C2(F)F)c(=O)n1 | 14 nM | 8.9 nM | 5800 nM | 60 nM |  | 5.3 nM
Unstable | 15% |  |  |  |  |  |  |  |  | Nc1ccn([C@@H]2O[C@H](CO)[C@@H](O)C2(F)F)c(=O)n1 [GEMCITABINE] | 13 nM | 9.9 nM | 7600 nM | 69 nM |  | 7.2 nM
 |  | Active | Active | Active | Active |  |  |  |  | O=C(CCCCCCCCCCO)Nc1ccn([C@@H]2O[C@H](CO)[C@@H](O)C2(F)F)c(=O)n1 | 23 nM | 49 nM | 19000 nM | 240 nM |  | 8.1 nM
 |  |  |  |  |  |  |  |  |  | C=CCCCCCCC(=O)Nc1ccn([C@@H]2O[C@H](CO)[C@@H](O)C2(F)F)c(=O)n1 | 24 nM | 42 nM | 20000 nM | 140 nM |  | 7.9 nM
 |  |  |  |  |  |  |  |  |  | CCCC(CCC)C(=O)Nc1ccn([C@@H]2O[C@H](CO)[C@@H](O)C2(F)F)c(=O)n1 [LY-2334737] | 1100 nM | 760 nM | 161000 nM | 5200 nM |  | 550 nM
 |  |  |  |  |  | Stable | Stable | Stable | Stable | O=c1nc(NCCCCCCCCCCCO)ccn1[C@@H]1O[C@H](CO)[C@@H](O)C1(F)F | 29000 nM | 22000 nM | 140000 nM | 86000 nM | 2 | 27000 nM
 | < 1% |  |  |  |  |  |  |  |  | O=C(CCCCCCCCCCF)Nc1ccn([C@@H]2O[C@H](CO)[C@@H](O)C2(F)F)c(=O)n1 | 53 nM | 11 nM | 7200 nM | 59 nM |  | 7.7 nM
 | < 1% |  |  |  |  |  |  |  |  | C=CCCCCCCCCCCC(=O)Nc1ccn([C@@H]2O[C@H](CO)[C@@H](O)C2(F)F)c(=O)n1 | 21 nM | 13 nM | 6800 nM | 69 nM |  | 7.9 nM
 |  |  |  |  |  |  |  |  |  | C=CCCCCCCCCC(=O)Nc1ccn([C@@H]2O[C@H](CO)[C@@H](O)C2(F)F)c(=O)n1 | 18 nM | 12 nM | 12000 nM | 71 nM |  | 6.2 nM
 |  |  |  |  |  |  |  |  |  | C=CCCCCCCCCCNc1ccn([C@@H]2O[C@H](CO)[C@@H](O)C2(F)F)c(=O)n1 | 7000 nM | 3400 nM | 60000 nM | 13000 nM | 4.6 | 28000 nM

From ChEMBL document CHEMBL3108757, “Synthesis and cytostatic evaluation of 4-N-alkanoyl and 4-N-alkyl gemcitabine analogues” (J Med Chem, 2014)
